Screening results: PubChem BioAssay, Broad Institute
Compounds with a hit are over-represented: about 1.5% of the library has one in this group of screens.
S100A4 inh HTS = S100A4-myosin IIA interaction inhibition. S100A4/TAMRA-MyoIIA peptide fluorescence polarization. inhibition, % at 10.7 µM. actives 0.14% (n = 360,000). AID 652163;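 active = mean inhibition of at least 70% across replicates, with every replicate also reaching that level; inconclusive = mean inhibition reaches 70% but some replicates fall short; inactive = mean inhibition below 70%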
Target sequence (P26447 whole entry, looked up): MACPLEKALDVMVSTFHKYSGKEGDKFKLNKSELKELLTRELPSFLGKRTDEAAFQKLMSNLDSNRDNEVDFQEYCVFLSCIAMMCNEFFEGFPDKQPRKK
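Material: S100A4 monomer protein / Buffer or medium: 50 mM HEPES pH 7.2, 10 mM CaCl2, 100 mM KCl / Times: 5 min incubation before reading / Benchmarks: neutral control DMSO, positive control TFP / Reagent: labelled myosin peptide probe, 5 nM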
PDI inh = blocks human protein disulfide isomerase activity. actives 0.052% (n = 350,000). AID 588391. PDI insulin aggregation turbidity, A650, 90 min. inhibition, % at 10 µM;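 active = mean inhibition across replicates of 30% or more, whatever share of single replicates reach that level; inconclusive = mean inhibition below 30% while every single replicate reaches 30%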
INS-1E GSIS act = primary screen for activators of insulin secretion dependent on glucose, INS-1E cells, GLuc reporter luminescence | actives 0.61% (n = 370,000) | INS-1E GLuc reporter insulin secretion, 2-3 h | activation, % at 16.6 µM;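 active = lowest replicate activation of at least 40%, so every replicate reaches that level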
ERp5 block = blocks human ERp5 reductase activity on insulin; ERp5 insulin aggregation, absorbance 650 nm, 90 min; actives 0.05% (n = 350,000); inhibition, % at 9.99 µM; AID 651711;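 active = mean replicate inhibition above about 25%, with every replicate also reaching it, limit read from the data, passing the limit was not always enough; inconclusive = only one of those two criteria met; inactive = neither criterion met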
Target sequence (Q15084 whole entry, looked up): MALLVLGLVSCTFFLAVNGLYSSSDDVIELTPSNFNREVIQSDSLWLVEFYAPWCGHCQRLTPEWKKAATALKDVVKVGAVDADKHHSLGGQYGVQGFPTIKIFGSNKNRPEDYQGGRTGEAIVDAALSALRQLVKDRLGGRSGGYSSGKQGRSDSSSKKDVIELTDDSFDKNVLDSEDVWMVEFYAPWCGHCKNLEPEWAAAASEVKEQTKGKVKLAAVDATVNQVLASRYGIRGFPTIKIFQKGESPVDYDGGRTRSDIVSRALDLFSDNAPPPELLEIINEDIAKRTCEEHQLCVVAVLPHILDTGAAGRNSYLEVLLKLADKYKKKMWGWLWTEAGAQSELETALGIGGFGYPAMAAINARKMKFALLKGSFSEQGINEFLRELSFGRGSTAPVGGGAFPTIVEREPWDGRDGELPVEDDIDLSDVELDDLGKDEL
SIRT5 block = inhibitors of human sirtuin-5 desuccinylase | Q9NXA8 | Purified SirT5, succinyl-peptide AMC, trypsin-coupled fluorescence | inhibition, % at 15 µM | actives 1.1% (n = 330,000) | AID 652115; in the data active = inhibition above about 15%; inconclusive = no clear call, values can overlap the other calls
Numbers stand for hits; - = inactive; ? = inconclusive; . = no result given; ! = not confirmed by another sample.

SMILES	S100A4 inh HTS	PDI inh	INS-1E GSIS act	ERp5 block	SIRT5 block
CC(C)(C)[C@@H]1C=C(C(=O)Nc2ccccc2)O[C@H](OCc2ccc(CO)cc2)C1	98	-	-	-	.
Cc1ccc(-c2nnn(CC(=O)N3CCN(c4nc5ccccc5s4)CC3)n2)cc1	.	-	211	.	.
N#Cc1ccc(-c2ccc3c(c2)[C@@H]2[C@@H](CCN2C(=O)c2ccncc2)[C@H](CO)N3)cc1	-	.	-	-	-
COc1ccc(NC(=O)N2CC(=O)N3[C@@H](CO)[C@@H](c4ccc(-c5ccc(C)cc5)cc4)[C@@H]3C2)cc1	-	.	-	-	-
Cc1ccccc1S(=O)(=O)N(C)C[C@H]1OCc2ccccc2-c2c(n(C)c3ccccc23)C(=O)N([C@H](C)CO)C[C@H]1C	-	.	-	-	16
CCOC(=O)Nc1cccc(OCC(=O)Nc2ccc3c(c2)CCC3)c1	-	-	45	-	-
CCCNC(=O)c1nnsc1S(=O)(=O)c1ccc(Cl)cc1	-	-	65	-	-
O=C(c1cccnc1)N1CC[C@@H]2[C@H](CO)Nc3ccc(C4=CCCCC4)cc3[C@@H]21	-	.	-	-	-
CS(=O)(=O)N1CCN(c2ccc(NC(=O)c3ccc(-c4ccc(Cl)cc4)o3)cc2)CC1	.	-	80	.	.
CO[C@@H](CN(C)S(=O)(=O)c1ccccc1)[C@H](C)CN(C(=O)Nc1ccccc1F)[C@H](C)CO	-	.	-	-	-
O=C(C[C@@H]1C[C@H]2c3cc(NS(=O)(=O)c4ccc(F)cc4)ccc3O[C@H]2[C@H](CO)O1)NCc1ccc(-c2ccccc2)cc1	-	.	-	-	20
O=C(C[C@H]1CC[C@H]2[C@@H](COC[C@@H](O)CN2C(=O)c2ccccc2F)O1)N1CCOCC1	-	.	-	-	-
CN(C)CC(=O)N[C@H]1CC[C@@H](CCn2cc(C3CCCCC3)nn2)O[C@@H]1CO	-	.	-	-	-
C[C@@H]1CN([C@@H](C)CO)S(=O)(=O)c2ccc(C#C[C@@H](C)O)cc2O[C@@H]1CN(C)Cc1ccc(-c2ccccc2)cc1	-	.	-	-	24
NC(=O)CSc1nc(-c2ccccc2)c(-c2ccccc2)o1	.	-	73	.	.
CCCC#Cc1ccc(CC[C@H]2O[C@H]3CC[C@H](CO)O[C@H]3C[C@H]2n2cc(C(C)(C)O)nn2)cc1	-	.	.	-	-
CCCCCc1ccc(OCCC[n+]2ccccc2)c(CCCCC)c1	-	-	192	-	-
COc1ccc(NC(=O)Nc2cccc3c2O[C@@H](CN(C)S(=O)(=O)c2ccccc2)[C@@H](C)CN([C@H](C)CO)C3=O)cc1	-	.	-	-	-
Cc1cc(NC(=O)c2cc(-c3cccc(Cl)c3)on2)no1	.	-	125	.	.
CC(=O)c1cccc(Nc2ncnc3ccc(Br)cc23)c1	-	-	49	-	-
COc1ccc(C2=NN(C(=O)c3ccco3)C(c3cccs3)C2)cc1OC (stereo not drawn)	-	-	81	-	-
c1ccc(-c2nnnn2-c2ccccc2)cc1	-	-	-	-	-
O=C(COC(=O)CNC(=O)c1ccc(Cl)cc1)Nc1ccc(Cl)cn1	-	-	-	-	-
C[C@@H]1CCCCO[C@@H](CN(C)C(=O)Nc2ccc(C(F)(F)F)cc2)[C@H](C)CN([C@@H](C)CO)C(=O)c2cc(NC(=O)Nc3ccc4c(c3)OCO4)ccc2O1	-	.	-	-	15
O=C(Nc1ccc(Cl)c(Cl)c1)Nc1nc(-c2ccccc2)cs1	.	-	166	.	.
SMILES	S100A4 inh HTS	PDI inh	INS-1E GSIS act	ERp5 block	SIRT5 block
Cn1cc(C(=O)NCC(=O)Nc2ccccc2Br)cn1	-	-	41	-	-
O=C(NCc1ccc(Cl)cc1)c1cc(=O)[nH]c2ccc(S(=O)(=O)N3CCOCC3)cc12	-	-	55	-	-
COc1cc(C(=O)NC2CCCc3c2cnn3-c2ccccc2F)cc(OC)c1OC (stereo not drawn)	-	-	-	-	-
NNC(=O)C1C(O)CCC2CN3CCc4c([nH]c5ccccc45)C3CC21 (stereo not drawn)	-	-	41	-	-
COc1ccccc1-c1ccc(OCCCN2CCC(C(O)(c3ccccc3)c3ccccc3)CC2)cc1	-	.	.	-	.
CCc1onc(C)c1C(=O)Nc1ccc(N2CCOCC2)cc1	-	-	41	-	-
Cc1oc(-c2ccc(-c3ccccc3)cc2)nc1CN(C)C1CCOC1 (stereo not drawn)	-	-	-	-	18
C[C@@H]1CN([C@H](C)CO)S(=O)(=O)c2ccc(C3=CCCCC3)cc2O[C@@H]1CN(C)C(=O)Cc1ccncc1	-	.	-	-	-
Cc1ccc(C)c(C(=O)NCCN(C)C)c1	.	-	.	.	.
CCOC(=O)C(C)Oc1cc(Cl)c(C=O)cc1OC (stereo not drawn)	-	-	-	-	16
COc1ccc(NC(=O)NCCN2CCN(c3cc(OC)ccc3OC)CC2)cc1	-	-	.	-	28
CCCC(=O)N1CC2(CN(Cc3cccnc3)C2)c2c([nH]c3cc(OC)ccc23)[C@@H]1CO	-	.	-	-	-
O=C(NCC1CCCO1)C1CCN(C2CCN(Cc3ccco3)CC2)CC1 (stereo not drawn)	-	-	-	-	-
O=S(=O)(NCC1CCCO1)c1ccc(Cl)nc1 (stereo not drawn)	-	-	44	-	-
O=C(CSc1cccc2cccnc12)N/N=C/c1ccncc1	-	-	-	-	.
CCCNC(=O)N(C)C[C@@H]1Oc2ncc(C#CCc3ccccc3)cc2C(=O)N([C@@H](C)CO)C[C@@H]1C	-	.	-	-	-
Cc1cc(Oc2cccnc2)ccc1NC(=O)Cc1cn(C)c2ccccc12	-	.	162	-	.
C[C@@H]1CCCCO[C@@H](CN(C)C(=O)c2ccncc2)[C@@H](C)CN([C@@H](C)CO)C(=O)c2cc(NS(=O)(=O)c3cn(C)cn3)ccc2O1	-	.	-	-	-
C[C@H](O)C#Cc1ccc2c(c1)O[C@H](CN(C)Cc1ccccc1)[C@@H](C)CN([C@H](C)CO)S2(=O)=O	-	.	-	-	-
COC(=O)C(C(=O)Nc1ccccc1C)C1CCCC1 (stereo not drawn)	.	-	.	.	.
C[C@H](CO)N1C[C@H](C)[C@@H](CN(C)S(=O)(=O)c2ccc3ccccc3c2)OCc2cnnn2CCCC1=O	-	-	-	-	21!
C[C@H](CO)N1C[C@H](C)[C@@H](CN(C)C)Oc2cc(C#CC3(O)CCCC3)ccc2S1(=O)=O	-	.	-	-	-
O=C(Nc1cc(F)ccc1F)N1CC(=O)N2[C@@H](CO)[C@H](c3ccc(C#CC4CCCCC4)cc3)[C@@H]2C1	-	.	-	-	18
